Data from PMC6847114 (Nucleic Acids Research, 2019).

Assays:
[1] = ref [52]; cited from earlier work
HeLa cells = type: cell-based; conditions: Ru 100 μM + HCPs 300 μM; for Nuclear uptake of [Ru(bpy)2(dppz)]^2+ in full medium: full medium containing serum, CLSM
[2] = n-Octanol/aqueous partitioning; type: physicochemical; conditions: n-octanol / Tris–HCl buffer 10 mM pH 7.4, Ru 100 μM
In short: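 Shake-flask partitioning of the Ru complex between n-octanol and aqueous Tris–HCl (10 mM, pH 7.4), run with or without highly chlorinated phenols (penta-, tetra- or trichlorophenols) at different Ru:phenol ratios. The complex was quantified in each phase by UV-vis absorbance. Ion-pair lipophilicity is reported as n-octanol-phase absorption intensity at Ru/phenol 1:10, multiplied by 10.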

[3] = ref [53],[54]; cited from earlier work

Structure (SMILES) | log Kow [1] | Nuclear uptake of [Ru(bpy)2(dppz)]^2+ in full medium (HeLa cells) | Lipophilicity of the ion-pairing complex formed with [Ru(bpy)2(dppz)]Cl2 [2] | pKa [3] | Cellular and nuclear uptake of [Ru(bpy)2(dppz)]^2+ by luminescence (HeLa cells; serum-free medium, flow cytometry and CLSM)
Oc1c(Cl)c(Cl)c(Cl)c(Cl)c1Cl [PCP, pentachlorophenol] | 5.01 | facilitated | most lipophilic | – | –
Oc1cc(Cl)c(Cl)c(Cl)c1Cl [2,3,4,5-TeCP, 2,3,4,5-tetrachlorophenol] | 4.95 | facilitated | least hydrophobic | 5.64 | most effective
